Assay results taken from ChEMBL document CHEMBL4425135, “Novel C-Ring-Hydroxy-Substituted Controlled Deactivation Cannabinergic Analogues” (J Med Chem, 2016).
Active and inactive are the calls of the source. The rule behind the calls is not given here.

Assays:
Cannabinoid receptor 1 [1] = target: T1, Cannabinoid receptor 1 (Rattus norvegicus, UniProt P20272); assay: Displacement of [3H]CP55940 from CB1 receptor in rat brain membranes by scintillation counting method; format: cell membranes
In short: (§1)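 Competition binding against [3H]CP-55,940 using rat brain membranes (CB1) or membranes of HEK293 cells expressing mouse or human CB2. IC50 from nonlinear regression, converted to Ki. Each experiment run in triplicate; Ki is the mean of three independent experiments.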

Cannabinoid receptor 2 [2] = target: T2, Cannabinoid receptor 2 (Mus musculus, UniProt P47936); assay: Displacement of [3H]CP55940 from mouse CB2 receptor expressed in HEK293 cell membranes by scintillation counting method; in short: as §1
Rattus norvegicus [3] = assay: Hypothermic activity in sc dosed Sprague-Dawley rat assessed as decrease in rectal body temperature measured over 6 hrs; format: functional
In short: (§2)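 Female Sprague-Dawley rats, 250–350 g, n = 6/group, retested with ≥5 days between sessions. Dosed sc (1.0 mL/kg) in 20% ethanol/20% alkamuls/60% saline diluted with saline. Rectal thermistor at 6 cm depth. Two baselines 15 min apart, then readings every 30 min for 3 h and hourly to 6 h. Change taken from mean baseline.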

Rattus norvegicus [4] = assay: Hypothermic activity in Sprague-Dawley rat assessed as time required for decrease in rectal body temperature at 0.01 to 1 mg/kg, sc; format: functional; in short: as §2
Squirrel monkey [5] = assay: Induction of CB1-related discriminative stimulus effect in squirrel monkey at 0.003 mg/kg, im measured within 15 mins; format: functional, organism-based; conditions: Saimiri sciureus
In short: (§3)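 Squirrel monkeys trained on two levers to discriminate 0.01 mg/kg im CB1 agonist from vehicle. After im test dosing, sequential sessions began at 15, 30, 60, 120, 240, 480 and 960 min, with some groups also tested at 36 and 48 h. Measured percent responding on the agonist lever (≥90% counted as full substitution) and overall response rate.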

Squirrel monkey [6] = assay: Induction of CB1-related discriminative stimulus effect in squirrel monkey assessed as time required for 50% loss of full effect at 0.003 mg/kg, im; format: functional, organism-based; conditions: Saimiri sciureus; in short: as §3
Squirrel monkey [7] = assay: Induction of CB1-related discriminative stimulus effect in squirrel monkey at 0.003 mg/kg, im measured after 24 hrs; format: functional, organism-based; conditions: Saimiri sciureus
Squirrel monkey [8] = assay: Induction of CB1-related discriminative stimulus effect in squirrel monkey at 0.003 mg/kg, im measured at 36 hrs; format: functional, organism-based; conditions: Saimiri sciureus; in short: as §3
Cannabinoid receptor 1 [9] = target: T1, Cannabinoid receptor 1; assay: Binding affinity to rat CB1 receptor
In short: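 Competition displacement of [3H]CP-55,940 from rat brain membranes (CB1 source). IC50 from nonlinear regression of competition curves, converted to Ki. Each experiment run in triplicate; Ki is the mean of three independent experiments.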

Cannabinoid receptor 2 [10] = target: T2, Cannabinoid receptor 2; assay: Binding affinity to mouse CB2 receptor; in short: as §1
Squirrel monkey [11] = assay: Effect on response rate in squirrel monkey at 0.003 mg/kg, im; format: functional, organism-based; conditions: Saimiri sciureus; in short: as §3
Cannabinoid receptor 2 [12] = target: T3, Cannabinoid receptor 2 (Homo sapiens, UniProt P34972); assay: Displacement of [3H]CP55940 from human CB2 receptor expressed in HEK293 cell membranes by scintillation counting method; in short: as §1
[13] = Half life in mouse plasma assessed as esterase-mediated compound hydrolysis at 200 uM by HPLC method; format: ADME, cell-free
In short: (§4)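 Compound diluted to 200 μM in mouse or rat plasma and shaken at 37 °C, 100 rpm. Samples taken at timed points, diluted 1:4 in acetonitrile and centrifuged. Supernatant analysed by reversed-phase C18 HPLC, acetonitrile/acidified water gradient, UV detection. 4-Nitrophenyl butyrate run as control in each experiment. Half-life from exponential decay fit.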

[14] = Half life in rat plasma assessed as esterase-mediated compound hydrolysis at 200 uM by HPLC method; format: ADME, cell-free; in short: as §4
Cannabinoid receptor 1 [15] = target: T1, Cannabinoid receptor 1; assay: Agonist activity at rat CB1 receptor expressed in HEK293 cells assessed as decrease in forskolin-stimulated cAMP levels after 30 mins; format: functional, cell-based
In short: (§5)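 Stably transfected HEK293 cells harvested with Versene, washed in HBSS, resuspended in stimulation buffer. Cells exposed to graded compound concentrations in buffer containing forskolin (2 μM final), 30 min at room temperature. cAMP read by TR-FRET (Eu-cAMP tracer plus ULight anti-cAMP antibody, 60 min room temperature). EC50 from nonlinear regression.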

[16] = target: Cannabinoid receptor 1 (Rattus norvegicus) (UniProt P20272); assay: Agonist activity at rat CB1 receptor expressed in HEK293 cells assessed as decrease in forskolin-stimulated cAMP levels at 500 nM after 30 mins relative to CP-55940; format: functional, cell-based
Cannabinoid receptor 2 [17] = target: T3, Cannabinoid receptor 2; assay: Agonist activity at human CB2 receptor expressed in HEK293 cells assessed as decrease in forskolin-stimulated cAMP levels after 30 mins; format: functional, cell-based; in short: as §5
Cannabinoid receptor 2 [18] = target: T3, Cannabinoid receptor 2; assay: Agonist activity at human CB2 receptor expressed in HEK293 cells assessed as decrease in forskolin-stimulated cAMP levels at 500 nM after 30 mins relative to CP-55940; format: functional, cell-based
Rattus norvegicus [19] = assay: Hypothermic activity in Sprague-Dawley rat assessed as decrease in rectal body temperature at 1 mg/kg, sc measured over 6 hrs; format: functional; in short: as §2
Rattus norvegicus [20] = assay: Hypothermic activity in Sprague-Dawley rat assessed as decrease in rectal body temperature at 0.1 mg/kg, sc measured over 6 hrs; format: functional; in short: as §2
Rattus norvegicus [21] = assay: Hypothermic activity in Sprague-Dawley rat assessed as decrease in rectal body temperature at 0.1 mg/kg, sc after 6 hrs; format: functional, organism-based; in short: as §2
Mus musculus [22] = assay: Analgesic activity in CD1 mouse assessed as increase in tail flick latency at 1 mg/kg, ip measured at 20 mins relative to control; format: functional
In short: (§6)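 Male CD-1 mice, 30–35 g, n = 6, each used once, habituated over three mock sessions at 38 °C. Tail-flick latency in a 52 °C water bath at baseline, then 20, 60, 180 and 360 min after ip dosing (10 mL/kg). Vehicle 2% DMSO/4% Tween-80/4% propylene glycol with saline, freshly prepared. Scored as %MPE.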

Mus musculus [23] = assay: Analgesic activity in CD1 mouse assessed as increase in tail flick latency at 1 mg/kg, ip measured at 60 mins relative to control; format: functional; in short: as §6
Mus musculus [24] = assay: Analgesic activity in CD1 mouse assessed as increase in tail flick latency at 1 mg/kg, ip measured at 180 mins relative to control; format: functional; in short: as §6
Mus musculus [25] = assay: Analgesic activity in CD1 mouse assessed as increase in tail flick latency at 1 mg/kg, ip measured at 360 mins relative to control; format: functional; in short: as §6
Squirrel monkey [26] = assay: Induction of CB1-related discriminative stimulus effect in squirrel monkey at 0.001 mg/kg, im after 1 hr; format: functional, organism-based; conditions: Saimiri sciureus; in short: as §3
Squirrel monkey [27] = assay: Induction of CB1-related discriminative stimulus effect in squirrel monkey at 0.001 mg/kg, im after 4 to 16 hrs; format: functional, organism-based; conditions: Saimiri sciureus; in short: as §3
Squirrel monkey [28] = assay: Induction of CB1-related discriminative stimulus effect in squirrel monkey assessed as time required for 50% loss of full effect at 0.001 mg/kg, im; format: functional, organism-based; conditions: Saimiri sciureus; in short: as §3
Squirrel monkey [29] = assay: Effect on response rate in squirrel monkey at 0.001 mg/kg, im; format: functional, organism-based; conditions: Saimiri sciureus; in short: as §3
Rattus norvegicus [30] = assay: Hypothermic activity in Sprague-Dawley rat assessed as decrease in rectal body temperature at 3 mg/kg, sc measured over 6 hrs; format: functional; in short: as §2
Rattus norvegicus [31] = assay: Hypothermic activity in Sprague-Dawley rat assessed as time required for decrease in rectal body temperature at 0.03 to 3 mg/kg, sc; format: functional; in short: as §2
Rattus norvegicus [32] = assay: Hypothermic activity in Sprague-Dawley rat assessed as time required for decrease in rectal body temperature at 0.1 to 3 mg/kg, sc; format: functional; in short: as §2

T1 sequence (P20272 whole entry): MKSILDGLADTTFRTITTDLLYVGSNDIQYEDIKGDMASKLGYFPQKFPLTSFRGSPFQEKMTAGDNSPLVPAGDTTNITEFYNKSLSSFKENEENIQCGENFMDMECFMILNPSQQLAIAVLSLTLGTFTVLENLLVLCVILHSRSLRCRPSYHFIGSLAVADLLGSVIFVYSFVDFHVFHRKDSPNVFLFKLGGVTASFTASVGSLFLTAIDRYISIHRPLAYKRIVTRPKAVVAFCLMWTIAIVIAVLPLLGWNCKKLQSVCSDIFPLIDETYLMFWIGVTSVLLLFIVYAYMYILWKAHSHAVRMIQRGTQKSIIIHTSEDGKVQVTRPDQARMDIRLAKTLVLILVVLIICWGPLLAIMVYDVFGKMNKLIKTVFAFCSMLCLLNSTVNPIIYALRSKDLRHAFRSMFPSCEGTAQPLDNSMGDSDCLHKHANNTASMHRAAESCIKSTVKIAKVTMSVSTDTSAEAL
Chain of Cannabinoid receptor 1 (Rattus norvegicus) (P20272 whole entry): as above
T2 sequence (P47936 whole entry): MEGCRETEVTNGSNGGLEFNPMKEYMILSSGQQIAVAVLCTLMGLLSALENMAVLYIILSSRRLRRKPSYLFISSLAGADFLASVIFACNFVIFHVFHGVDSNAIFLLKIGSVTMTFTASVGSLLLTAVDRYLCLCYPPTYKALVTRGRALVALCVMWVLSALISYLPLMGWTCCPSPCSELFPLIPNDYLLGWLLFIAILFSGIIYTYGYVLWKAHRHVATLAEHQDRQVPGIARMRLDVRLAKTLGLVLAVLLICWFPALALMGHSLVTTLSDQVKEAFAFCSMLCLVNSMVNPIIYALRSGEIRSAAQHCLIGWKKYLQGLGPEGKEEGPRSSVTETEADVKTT
T3 sequence (P34972 whole entry): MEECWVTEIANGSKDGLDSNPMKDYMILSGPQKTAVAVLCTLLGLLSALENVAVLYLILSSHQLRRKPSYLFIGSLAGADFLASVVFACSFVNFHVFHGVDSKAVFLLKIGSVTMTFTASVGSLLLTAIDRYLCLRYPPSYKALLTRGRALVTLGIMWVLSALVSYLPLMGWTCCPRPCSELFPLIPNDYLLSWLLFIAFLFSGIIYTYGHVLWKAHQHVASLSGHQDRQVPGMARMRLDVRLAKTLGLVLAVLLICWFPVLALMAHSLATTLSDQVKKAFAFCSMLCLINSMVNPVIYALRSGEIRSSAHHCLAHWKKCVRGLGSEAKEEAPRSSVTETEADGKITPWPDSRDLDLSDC

CC(C)(C(=O)O)c1cc(O)c2c(c1)OC(C)(C)[C@@H]1CC[C@H](O)C[C@@H]21
Ki (Cannabinoid receptor 1 [1]): > 10 µM
Ki (Cannabinoid receptor 2 [2]): > 10 µM

CC1(C)Oc2cc(CC(=O)O)cc(O)c2[C@@H]2C[C@@H](O)CC[C@H]21
Ki (Cannabinoid receptor 1 [1]): > 10 µM
Ki (Cannabinoid receptor 2 [2]): > 10 µM

CCCCCCC(C)(C)c1cc(O)c2c(c1)OC(C)(C)[C@@H]1CC=C(CO)C[C@@H]21
ED50 (Rattus norvegicus [3]): 0.04 mg/kg
Time (Rattus norvegicus [4]): 1 to 3 h
Activity (Squirrel monkey [5]): Active
T1/2 (Squirrel monkey [6]): 66 min
Activity (Squirrel monkey [7]): Active
Activity (Squirrel monkey [8]): inactive
Ki (Cannabinoid receptor 1 [9]): 0.0007 µM
Ki (Cannabinoid receptor 2 [10]): 0.0002 µM
Activity (Squirrel monkey [11]): inactive

CCCCOC(=O)Cc1cc(O)c2c(c1)OC(C)(C)[C@@H]1CC[C@H](O)C[C@@H]21
Ki (Cannabinoid receptor 1 [1]): 0.75 µM
Ki (Cannabinoid receptor 2 [2]): 0.654 µM
Ki (Cannabinoid receptor 2 [12]): 0.733 µM

CCCCOC(=O)C(C)(C)c1cc(O)c2c(c1)OC(C)(C)[C@@H]1CC[C@@H](CO)C[C@@H]21
Ki (Cannabinoid receptor 1 [1]): 0.0024 µM
Ki (Cannabinoid receptor 2 [2]): 0.0001 µM
Ki (Cannabinoid receptor 2 [12]): 0.0031 µM
t1/2 [13]: 3.1 min
t1/2 [14]: 39.2 min
EC50 (Cannabinoid receptor 1 [15]): 0.0025 µM
Emax [16]: 87%
EC50 (Cannabinoid receptor 2 [17]): 0.0003 µM
Emax (Cannabinoid receptor 2 [18]): 82%
T (Rattus norvegicus [19]): 4.7 - 7.2 °C
Activity (Rattus norvegicus [3]): Dose-dependent effect
ED50 (Rattus norvegicus [3]): 0.04 mg/kg
T (Rattus norvegicus [20]): >4 °C
Activity (Rattus norvegicus [21]): inactive
Time (Rattus norvegicus [4]): 1 to 3 h
MPE (Mus musculus [22]): 94%
MPE (Mus musculus [23]): 96%
MPE (Mus musculus [24]): 97%
MPE (Mus musculus [25]): 58%
Activity (Squirrel monkey [26]): Active
Activity (Squirrel monkey [27]): inactive
T1/2 (Squirrel monkey [28]): 48 min
Activity (Squirrel monkey [29]): inactive

CC(C)(C(=O)O)c1cc(O)c2c(c1)OC(C)(C)[C@@H]1CC=C(CO)C[C@@H]21
Ki (Cannabinoid receptor 1 [1]): > 10 µM
Ki (Cannabinoid receptor 2 [2]): > 10 µM

CCCCOC(=O)C(C)(C)c1cc(O)c2c(c1)OC(C)(C)[C@@H]1CC=C(CO)C[C@@H]21
t1/2 [13]: 5 min
t1/2 [14]: 39.1 min
EC50 (Cannabinoid receptor 1 [15]): 0.0046 µM
Emax [16]: 89%
EC50 (Cannabinoid receptor 2 [17]): 0.0057 µM
Emax (Cannabinoid receptor 2 [18]): 83%
T (Rattus norvegicus [30]): 4.7 - 7.2 °C
Activity (Rattus norvegicus [3]): Dose-dependent effect
ED50 (Rattus norvegicus [3]): 0.04 mg/kg
Time (Rattus norvegicus [31]): 1 to 3 h
T (Rattus norvegicus [20]): >4 °C
Activity (Rattus norvegicus [21]): inactive

CC(C)(C(=O)O)c1cc(O)c2c(c1)OC(C)(C)[C@@H]1CC[C@@H](CO)C[C@@H]21
Ki (Cannabinoid receptor 1 [1]): > 10 µM
Ki (Cannabinoid receptor 2 [2]): > 10 µM

CC1(C)Oc2cc(CC(=O)O)cc(O)c2[C@@H]2C[C@H](O)CC[C@H]21
Ki (Cannabinoid receptor 1 [1]): > 10 µM
Ki (Cannabinoid receptor 2 [2]): > 10 µM

CCCCOC(=O)C(C)(C)c1cc(O)c2c(c1)OC(C)(C)[C@@H]1CC[C@H](O)C[C@@H]21
t1/2 [13]: 2.8 min
t1/2 [14]: 5.6 min

CCCCOC(=O)C(C)(C)c1cc(O)c2c(c1)OC(C)(C)[C@@H]1CC[C@@H](O)C[C@@H]21
t1/2 [13]: 2.7 min
t1/2 [14]: 10.2 min
EC50 (Cannabinoid receptor 1 [15]): 0.0086 µM
Emax [16]: 85%
EC50 (Cannabinoid receptor 2 [17]): 0.009 µM
Emax (Cannabinoid receptor 2 [18]): 85%
T (Rattus norvegicus [30]): 4.7 - 7.2 °C
Activity (Rattus norvegicus [3]): Dose-dependent effect
ED50 (Rattus norvegicus [3]): 0.74 mg/kg
Time (Rattus norvegicus [32]): 1 to 3 h

CCCCOC(=O)Cc1cc(O)c2c(c1)OC(C)(C)[C@@H]1CC[C@@H](O)C[C@@H]21
Ki (Cannabinoid receptor 1 [1]): 0.238 µM
Ki (Cannabinoid receptor 2 [2]): 0.317 µM
Ki (Cannabinoid receptor 2 [12]): 0.432 µM

CC(C)(C(=O)O)c1cc(O)c2c(c1)OC(C)(C)[C@@H]1CC[C@@H](O)C[C@@H]21
Ki (Cannabinoid receptor 1 [1]): > 10 µM
Ki (Cannabinoid receptor 2 [2]): > 10 µM
